Reference: ChEMBL document CHEMBL1155347, “Synthesis and antimicrobial activities of novel quinoline derivatives carrying 1,2,4-triazole moiety” (2009)
Converted amounts (≈) assume the structure as drawn.

What was measured:
Type in all cases: functional
[1] = system: Pseudomonas aeruginosa; assay: Antibacterial activity against Pseudomonas aeruginosa ATCC 27853 after 16 to 18 hrs by serial plate dilution method
How it was run: (§1)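 Drug serially diluted in Mueller–Hinton broth in tubes, adjusted to pH 5.0 with phosphate buffer. Inoculated with standardized bacterial suspension and incubated 16–18 h at 37 °C. MIC taken as lowest concentration with no visible growth.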

[2] = system: Aspergillus fumigatus; assay: Antifungal activity against Aspergillus fumigatus NCIM 902 at MIC after 3 to 4 days by agar well diffusion method
How it was run: (§2)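 Sabouraud agar (peptone, D-glucose, agar; pH 5.7) seeded with spore suspension made by transferring a loopful of fungus to 3 mL normal saline. Excess decanted, plates dried 1 h at 37 °C. Compounds in DMSO at MIC added to punched wells; DMSO control. Triplicate plates kept 3–4 days at 37 °C.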

[3] = system: Pseudomonas aeruginosa; assay: Antibacterial activity against Pseudomonas aeruginosa ATCC 27853 at MIC after 3 to 4 days by agar well diffusion method
[4] = system: Klebsiella pneumoniae; assay: Antibacterial activity against recultured Klebsiella pneumoniae after 16 to 18 hrs by serial plate dilution method; how it was run: as §1
[5] = system: Aspergillus flavus; assay: Antifungal activity against Aspergillus flavus NCIM 524 at MIC after 3 to 4 days by agar well diffusion method; how it was run: as §2
[6] = system: Escherichia coli; assay: Antibacterial activity against Escherichia coli ATCC 25922 at MIC after 3 to 4 days by agar well diffusion method
[7] = system: Talaromyces marneffei; assay: Antifungal activity against recultured Penicillium marneffei at MIC after 3 to 4 days by agar well diffusion method; how it was run: as §2
[8] = system: Talaromyces marneffei; assay: Antifungal activity against recultured Penicillium marneffei by serial plate dilution method
[9] = system: Klebsiella pneumoniae; assay: Antibacterial activity against recultured Klebsiella pneumoniae at MIC after 3 to 4 days by agar well diffusion method
[10] = system: Staphylococcus aureus; assay: Antibacterial activity against Staphylococcus aureus ATCC 25923 after 16 to 18 hrs by serial plate dilution method; how it was run: as §1
[11] = system: Staphylococcus aureus; assay: Antibacterial activity against Staphylococcus aureus ATCC 25923 at MIC after 3 to 4 days by agar well diffusion method
[12] = system: Aspergillus flavus; assay: Antifungal activity against Aspergillus flavus NCIM 524 by serial plate dilution method
[13] = system: Aspergillus fumigatus; assay: Antifungal activity against Aspergillus fumigatus NCIM 902 by serial plate dilution method
[14] = system: Trichophyton mentagrophytes; assay: Antifungal activity against recultured Trichophyton mentagrophytes by serial plate dilution method
[15] = system: Escherichia coli; assay: Antibacterial activity against Escherichia coli ATCC 25922 after 16 to 18 hrs by serial plate dilution method; how it was run: as §1
[16] = system: Trichophyton mentagrophytes; assay: Antifungal activity against recultured Trichophyton mentagrophytes at MIC after 3 to 4 days by agar well diffusion method; how it was run: as §2

| MIC [1] [µg/mL] | MIC [4] [µg/mL] | MIC [8] [µg/mL] | MIC [10] [µg/mL] | MIC [12] [µg/mL] | MIC [13] [µg/mL] | MIC [14] [µg/mL] | MIC [15] [µg/mL] | Compound | inhibition zone (IZ) [2] [mm] | inhibition zone (IZ) [3] [mm] | inhibition zone (IZ) [5] [mm] | inhibition zone (IZ) [6] [mm] | inhibition zone (IZ) [7] [mm] | inhibition zone (IZ) [9] [mm] | inhibition zone (IZ) [11] [mm] | inhibition zone (IZ) [16] [mm] |
| --- | --- | --- | --- | --- | --- | --- | --- | --- | --- | --- | --- | --- | --- | --- | --- | --- |
| 6.25 (≈ 13.7 µM) | 6.25 (≈ 13.7 µM) | 6.25 (≈ 13.7 µM) | 6.25 (≈ 13.7 µM) | 6.25 (≈ 13.7 µM) | 6.25 (≈ 13.7 µM) | 6.25 (≈ 13.7 µM) | 6.25 (≈ 13.7 µM) | FC(F)(F)c1cccc2c(N3CCOCC3)c(-c3nnc(S)n3-c3ccccc3)cnc12 | 16 | 16 | 16 | 20 | 16 | 16 | 16 | 20 |
| 6.25 (≈ 15.4 µM) | 6.25 (≈ 15.4 µM) | 6.25 (≈ 15.4 µM) | 6.25 (≈ 15.4 µM) | 6.25 (≈ 15.4 µM) | 6.25 (≈ 15.4 µM) | 6.25 (≈ 15.4 µM) | 6.25 (≈ 15.4 µM) | FC(F)(F)c1cccc2c(Cl)c(-c3nnc(S)n3-c3ccccc3)cnc12 | 16 | 16 | 16 | 20 | 16 | 16 | 16 | 20 |
| 50 (≈ 119 µM) | 50 (≈ 119 µM) | 50 (≈ 119 µM) | 50 (≈ 119 µM) | 50 (≈ 119 µM) | 50 (≈ 119 µM) | 50 (≈ 119 µM) | 50 (≈ 119 µM) | FC(F)(F)c1cccc2c(Cl)c(-c3nnc(S)n3Cc3ccccc3)cnc12 | <10 | <10 | <10 | <10 | <10 | <10 | <10 | <10 |
| 50 (≈ 110 µM) | 50 (≈ 110 µM) | 6.25 (≈ 13.8 µM) | 50 (≈ 110 µM) | 6.25 (≈ 13.8 µM) | 6.25 (≈ 13.8 µM) | 6.25 (≈ 13.8 µM) | 50 (≈ 110 µM) | COCCn1c(S)nnc1-c1cnc2c(C(F)(F)F)cccc2c1NCCC(C)(C)C | 16 | <10 | 16 | <10 | 16 | <10 | <10 | 20 |
| 50 (≈ 90.5 µM) | 50 (≈ 90.5 µM) | 50 (≈ 90.5 µM) | 6.25 (≈ 11.3 µM) | 50 (≈ 90.5 µM) | 50 (≈ 90.5 µM) | 50 (≈ 90.5 µM) | 50 (≈ 90.5 µM) | FC(F)(F)c1cccc2c(N3CCN(C4CCCCC4)CC3)c(-c3nnc(S)n3Cc3ccccc3)cnc12 | <10 | <10 | <10 | <10 | <10 | <10 | 16 | <10 |
| 6.25 (≈ 16.1 µM) | 6.25 (≈ 16.1 µM) | 6.25 (≈ 16.1 µM) | 6.25 (≈ 16.1 µM) | 6.25 (≈ 16.1 µM) | 6.25 (≈ 16.1 µM) | 6.25 (≈ 16.1 µM) | 6.25 (≈ 16.1 µM) | Oc1c(-c2nnc(S)n2-c2ccccc2)cnc2c(C(F)(F)F)cccc12 | 16 | 16 | 16 | 20 | 16 | 16 | 16 | 20 |
| 6.25 (≈ 13.3 µM) | 6.25 (≈ 13.3 µM) | 6.25 (≈ 13.3 µM) | 6.25 (≈ 13.3 µM) | 6.25 (≈ 13.3 µM) | 6.25 (≈ 13.3 µM) | 6.25 (≈ 13.3 µM) | 6.25 (≈ 13.3 µM) | FC(F)(F)c1cccc2c(NC3CCCCC3)c(-c3nnc(S)n3-c3ccccc3)cnc12 | 16 | 16 | 16 | 20 | 16 | 16 | 16 | 20 |
